Source: ChEMBL document CHEMBL2375290, “Nonclassical antifolates, part 3: synthesis, biological evaluation and molecular modeling study of some new 2-heteroarylthio-quinazolin-4-ones” (Eur J Med Chem, 2013)
≈ marks a conversion by molar mass, not a printed value.

Columns and labels:
Hs-578T = experiment: Cytotoxicity against human Hs578T cells at 10 uM after 48 hrs by coulter counter analysis; format: functional; details: read-out: GI
NCI-H522 = experiment: Cytotoxicity against human NCI-H522 cells at 10 uM after 48 hrs by coulter counter analysis; format: functional; details: NCI-H522, 48 h, read-out: GI
PC-3 = experiment: Cytotoxicity against human PC3 cells at 10 uM after 48 hrs by coulter counter analysis; format: functional; details: PC-3, 48 h, read-out: GI
MDA-MB-231 = experiment: Cytotoxicity against human MDA-MB-231 cells at 10 uM after 48 hrs by coulter counter analysis; format: functional; details: MDA-MB-231, 48 h, read-out: GI
LOX IMVI = experiment: Cytotoxicity against human LOXIMVI cells at 10 uM after 48 hrs by coulter counter analysis; format: functional; details: read-out: GI
NCI-H23 = experiment: Cytotoxicity against human NCI-H23 cells at 10 uM after 48 hrs by coulter counter analysis; format: functional; details: NCI-H23, 48 h, read-out: GI
A498 = experiment: Cytotoxicity against human A498 cells at 10 uM after 48 hrs by coulter counter analysis; format: functional; details: A498, 48 h, read-out: GI
MOLT-4 = experiment: Cytotoxicity against human MOLT4 cells at 10 uM after 48 hrs by coulter counter analysis; format: functional; details: MOLT-4, 48 h, read-out: GI
UACC-62 = experiment: Cytotoxicity against human UACC62 cells at 10 uM after 48 hrs by coulter counter analysis; format: functional; details: UACC-62, 48 h, read-out: GI
RXF 393 = experiment: Cytotoxicity against human RXF393 cells at 10 uM after 48 hrs by coulter counter analysis; format: functional; details: RXF 393, 48 h, read-out: GI
HL-60(TB) = experiment: Cytotoxicity against human HL-60(TB) cells at 10 uM after 48 hrs by coulter counter analysis; format: functional; details: HL-60, 48 h, read-out: GI
Micrococcus luteus = experiment: Antimicrobial activity against Micrococcus luteus at 200 ug after 24 hrs by agar disc diffusion method; format: functional; details: read-out: DIZ
NCI-H226 = experiment: Cytotoxicity against human NCI-H226 cells at 10 uM after 48 hrs by coulter counter analysis; format: functional; details: NCI-H226, 48 h, read-out: GI
Pseudomonas aeruginosa = experiment: Antimicrobial activity against Pseudomonas aeruginosa at 200 ug after 24 hrs by agar disc diffusion method; format: functional; details: read-out: DIZ
SK-MEL-5 = experiment: Cytotoxicity against human SK-MEL-5 cells at 10 uM after 48 hrs by coulter counter analysis; format: functional; details: SK-MEL-5, 48 h, read-out: GI
[1] = Cytotoxicity against human EKVX cells at 10 uM after 48 hrs by coulter counter analysis; format: functional; details: read-out: GI
A549 = experiment: Cytotoxicity against human A549/ATCC cells at 10 uM after 48 hrs by coulter counter analysis; format: functional; details: A549, 48 h, read-out: GI
SN12C = experiment: Cytotoxicity against human SN12C cells at 10 uM after 48 hrs by coulter counter analysis; format: functional; details: read-out: GI
Bacillus subtilis [2] = experiment: Antimicrobial activity against Bacillus subtilis at 200 ug after 24 hrs by agar disc diffusion method; format: functional; details: read-out: DIZ
SR = experiment: Cytotoxicity against human SR cells at 10 uM after 48 hrs by coulter counter analysis; format: functional; details: read-out: GI
Escherichia coli = experiment: Antimicrobial activity against Escherichia coli at 200 ug after 24 hrs by agar disc diffusion method; format: functional; details: read-out: DIZ
UO-31 = experiment: Cytotoxicity against human UO31 cells at 10 uM after 48 hrs by coulter counter analysis; format: functional; details: UO-31, 48 h, read-out: GI
Dihydrofolate reductase = target: T1, Dihydrofolate reductase (Bos taurus, UniProt P00376); experiment: Inhibition of bovine DHFR after 2 mins by spectrophotometry
T1 sequence (P00376 whole entry): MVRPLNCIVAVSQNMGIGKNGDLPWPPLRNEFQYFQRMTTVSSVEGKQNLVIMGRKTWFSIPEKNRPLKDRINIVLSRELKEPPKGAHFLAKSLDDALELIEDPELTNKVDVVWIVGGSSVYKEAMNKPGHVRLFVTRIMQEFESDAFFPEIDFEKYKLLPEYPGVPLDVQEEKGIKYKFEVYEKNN

SF-295 = experiment: Cytotoxicity against human SF295 cells at 10 uM after 48 hrs by coulter counter analysis; format: functional; details: SF-295, 48 h, read-out: GI
CAKI-1 = experiment: Cytotoxicity against human Caki1 cells at 10 uM after 48 hrs by coulter counter analysis; format: functional; details: CAKI-1, 48 h, read-out: GI
CCRF-CEM = experiment: Cytotoxicity against human CCRF-CEM cells at 10 uM after 48 hrs by coulter counter analysis; format: functional; details: read-out: GI
SNB-75 = experiment: Cytotoxicity against human SNB75 cells at 10 uM after 48 hrs by coulter counter analysis; format: functional; details: SNB-75, 48 h, read-out: GI
MCF7 = experiment: Cytotoxicity against human MCF7 cells at 10 uM after 48 hrs by coulter counter analysis; format: functional; details: MCF7, 48 h, read-out: GI
T47D = experiment: Cytotoxicity against human T47D cells at 10 uM after 48 hrs by coulter counter analysis; format: functional; details: read-out: GI
OVCAR-4 = experiment: Cytotoxicity against human OVCAR4 cells at 10 uM after 48 hrs by coulter counter analysis; format: functional; details: OVCAR-4, 48 h, read-out: GI
SNB-19 = experiment: Cytotoxicity against human SNB19 cells at 10 uM after 48 hrs by coulter counter analysis; format: functional; details: SNB-19, 48 h, read-out: GI
MDA-MB-435 = experiment: Cytotoxicity against human MDA-MB-435 cells at 10 uM after 48 hrs by coulter counter analysis; format: functional; details: MDA-MB-435, 48 h, read-out: GI
Staphylococcus aureus = experiment: Antimicrobial activity against Staphylococcus aureus at 200 ug after 24 hrs by agar disc diffusion method; format: functional; details: read-out: DIZ
RPMI-8226 = experiment: Cytotoxicity against human RPMI8226 cells at 10 uM after 48 hrs by coulter counter analysis; format: functional; details: RPMI-8226, 48 h, read-out: GI
IGROV-1 = experiment: Cytotoxicity against human IGROV1 cells at 10 uM after 48 hrs by coulter counter analysis; format: functional; details: IGROV-1, 48 h, read-out: GI
Malme-3M = experiment: Cytotoxicity against human MALME-3M cells at 10 uM after 48 hrs by coulter counter analysis; format: functional; details: read-out: GI
[3] = Cytotoxicity against human NCI-ADR-RES cells at 10 uM after 48 hrs by coulter counter analysis; format: functional; details: read-out: GI
Bacillus subtilis [4] = experiment: Antimicrobial activity against Bacillus subtilis after 24 hrs by micro-dilution susceptibility method; format: functional
How it was run: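 Broth microdilution in Müller-Hinton broth against S. aureus IFO 3060, B. subtilis IFO 3007, E. coli IFO 3301 and P. aeruginosa IFO 3448. These are the same standard strains used in the disc-diffusion primary screen. Compounds were solubilized in DMSO. MIC recorded as the minimal inhibitory concentration.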

O=C(O)c1cccnc1Sc1nc2ccc(Cl)cc2c(=O)n1-c1ccccc1
inhibition of growth at 10 µM (Hs-578T): < 10%
inhibition of growth at 10 µM (NCI-H522): < 10%
inhibition of growth at 10 µM (PC-3): < 10%
inhibition of growth at 10 µM (MDA-MB-231): 10.4%
inhibition of growth at 10 µM (LOX IMVI): < 10%
inhibition of growth at 10 µM (NCI-H23): < 10%
inhibition of growth at 10 µM (A498): < 10%
inhibition of growth at 10 µM (MOLT-4): < 10%
inhibition of growth at 10 µM (UACC-62): < 10%
inhibition of growth at 10 µM (RXF 393): < 10%
inhibition of growth at 10 µM (HL-60(TB)): < 10%
zone of inhibition at 200 µg/disc (Micrococcus luteus): 8 mm
inhibition of growth at 10 µM (NCI-H226): 15.1%
zone of inhibition at 200 µg/disc (Pseudomonas aeruginosa): 8 mm
inhibition of growth at 10 µM (SK-MEL-5): < 10%
inhibition of growth at 10 µM [1]: < 10%
inhibition of growth at 10 µM (A549): < 10%
inhibition of growth at 10 µM (SN12C): < 10%
zone of inhibition at 200 µg/disc (Bacillus subtilis [2]): 16 mm
inhibition of growth at 10 µM (SR): < 10%
zone of inhibition at 200 µg/disc (Escherichia coli): 8 mm
inhibition of growth at 10 µM (UO-31): 20.5%
IC50 (Dihydrofolate reductase): 8 µM
inhibition of growth at 10 µM (SF-295): < 10%
inhibition of growth at 10 µM (CAKI-1): < 10%
inhibition of growth at 10 µM (CCRF-CEM): < 10%
inhibition of growth at 10 µM (SNB-75): < 10%
inhibition of growth at 10 µM (MCF7): < 10%
inhibition of growth at 10 µM (T47D): 15%
inhibition of growth at 10 µM (OVCAR-4): < 10%
inhibition of growth at 10 µM (SNB-19): < 10%
inhibition of growth at 10 µM (MDA-MB-435): < 10%
zone of inhibition at 200 µg/disc (Staphylococcus aureus): 15 mm
inhibition of growth at 10 µM (RPMI-8226): < 10%
inhibition of growth at 10 µM (IGROV-1): < 10%
inhibition of growth at 10 µM (Malme-3M): < 10%
inhibition of growth at 10 µM [3]: < 10%

O=C(O)c1ccc([N+](=O)[O-])cc1Sc1nc2ccc(Cl)cc2c(=O)n1Cc1ccccc1
zone of inhibition at 200 µg/disc (Micrococcus luteus): 8 mm
zone of inhibition at 200 µg/disc (Pseudomonas aeruginosa): 8 mm
zone of inhibition at 200 µg/disc (Bacillus subtilis [2]): 15 mm
zone of inhibition at 200 µg/disc (Escherichia coli): 8 mm
IC50 (Dihydrofolate reductase): 8 µM
zone of inhibition at 200 µg/disc (Staphylococcus aureus): 8 mm

O=C(O)c1ccc([N+](=O)[O-])cc1Sc1nc2ccc(Cl)cc2c(=O)n1-c1ccccc1
zone of inhibition at 200 µg/disc (Micrococcus luteus): 8 mm
zone of inhibition at 200 µg/disc (Pseudomonas aeruginosa): 8 mm
zone of inhibition at 200 µg/disc (Bacillus subtilis [2]): 20 mm
zone of inhibition at 200 µg/disc (Escherichia coli): 8 mm
IC50 (Dihydrofolate reductase): 10 µM
zone of inhibition at 200 µg/disc (Staphylococcus aureus): 14 mm
MIC (Bacillus subtilis [4]): 4 µg/mL (≈ 8.81 µM)

Cc1ccc2nc(Sc3cc([N+](=O)[O-])ccc3C(=O)O)n(Cc3ccccc3)c(=O)c2c1
zone of inhibition at 200 µg/disc (Micrococcus luteus): 8 mm
zone of inhibition at 200 µg/disc (Pseudomonas aeruginosa): 8 mm
zone of inhibition at 200 µg/disc (Bacillus subtilis [2]): 8 mm
zone of inhibition at 200 µg/disc (Escherichia coli): 8 mm
IC50 (Dihydrofolate reductase): 12 µM
zone of inhibition at 200 µg/disc (Staphylococcus aureus): 8 mm

Cc1ccc2nc(Sc3cc([N+](=O)[O-])ccc3C(=O)O)n(-c3ccccc3)c(=O)c2c1
zone of inhibition at 200 µg/disc (Micrococcus luteus): 8 mm
zone of inhibition at 200 µg/disc (Pseudomonas aeruginosa): 8 mm
zone of inhibition at 200 µg/disc (Bacillus subtilis [2]): 8 mm
zone of inhibition at 200 µg/disc (Escherichia coli): 8 mm
IC50 (Dihydrofolate reductase): 10 µM
zone of inhibition at 200 µg/disc (Staphylococcus aureus): 8 mm

COc1cc2nc(Sc3cc([N+](=O)[O-])ccc3C(=O)O)n(Cc3ccccc3)c(=O)c2cc1OC
zone of inhibition at 200 µg/disc (Micrococcus luteus): 8 mm
zone of inhibition at 200 µg/disc (Pseudomonas aeruginosa): 8 mm
zone of inhibition at 200 µg/disc (Bacillus subtilis [2]): 8 mm
zone of inhibition at 200 µg/disc (Escherichia coli): 8 mm
IC50 (Dihydrofolate reductase): 3 µM
zone of inhibition at 200 µg/disc (Staphylococcus aureus): 18 mm

CCOC(=O)c1nc(N)sc1Sc1nc2cc(OC)c(OC)cc2c(=O)n1Cc1ccccc1
zone of inhibition at 200 µg/disc (Micrococcus luteus): 8 mm
zone of inhibition at 200 µg/disc (Pseudomonas aeruginosa): 8 mm
zone of inhibition at 200 µg/disc (Bacillus subtilis [2]): 20 mm
zone of inhibition at 200 µg/disc (Escherichia coli): 8 mm
IC50 (Dihydrofolate reductase): 2 µM
zone of inhibition at 200 µg/disc (Staphylococcus aureus): 18 mm

CCOC(=O)c1nc(N)sc1Sc1nc2ccc(Cl)cc2c(=O)n1-c1ccccc1
zone of inhibition at 200 µg/disc (Micrococcus luteus): 8 mm
zone of inhibition at 200 µg/disc (Pseudomonas aeruginosa): 8 mm
zone of inhibition at 200 µg/disc (Bacillus subtilis [2]): 8 mm
zone of inhibition at 200 µg/disc (Escherichia coli): 8 mm
IC50 (Dihydrofolate reductase): 3 µM
zone of inhibition at 200 µg/disc (Staphylococcus aureus): 8 mm

CCOC(=O)c1nc(N)sc1Sc1nc2cc(OC)c(OC)cc2c(=O)n1-c1ccccc1
zone of inhibition at 200 µg/disc (Micrococcus luteus): 8 mm
zone of inhibition at 200 µg/disc (Pseudomonas aeruginosa): 8 mm
zone of inhibition at 200 µg/disc (Bacillus subtilis [2]): 8 mm
zone of inhibition at 200 µg/disc (Escherichia coli): 8 mm
IC50 (Dihydrofolate reductase): 0.3 µM
zone of inhibition at 200 µg/disc (Staphylococcus aureus): 8 mm
